Measurements taken from ChEMBL document CHEMBL5724801, “EUbOPEN Chemogenomics Library - Multiplex” (2024).
Where “and” joins values, the source holds several entries; their conditions need not be identical. Equal values may be shown once.

System: HEK-293T
Experiment: Multiplex assay against HEK293T
Assay type: toxicity, cell-based
Conditions: human
Procedure, shortened: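 Live cells were stained at seeding with Hoechst33342, BioTracker Green Microtubule Cytoskeleton Dye, MitoTracker Red and Annexin V Alexa Fluor 680. Following compound addition, they were imaged on a CQ1 microscope at 37°C and 5% CO2 and gated by CellPathfinder machine learning into Hoechst high-intensity objects or normal cells, with normal cells split into healthy, pyknosed or fragmented nuclei and pyknosed cells into mitotic or apoptotic. Tubulin, mitochondrial-mass and membrane-permeability phenotypes are per cents of healthy-nucleus cells.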

[1] = 12 h, 1 µM, compound concentration 1 uM
[2] = 12 h, 10 µM, compound concentration 10 uM
[3] = 24 h, 1 µM, compound concentration 1 uM
[4] = 24 h, 10 µM, compound concentration 10 uM
[5] = 48 h, 1 µM, compound concentration 1 uM
[6] = 48 h, 10 µM, compound concentration 10 uM

Compound: O=C1NC(NC23CC4CC(CC(C4)C2)C3)=N/C1=C\c1ccc2ncsc2c1
- Population Apoptotic (%) [1]: 29.13% and 49.03%
- Population Fragmented Nuclei (%) [1]: 8.91% and 6.01%
- Population Hoechst High Intensity Objects (%) [1]: 6.05% and 0.54%
- Population Membrane Permeable-Phenotype (%) [1]: 1.75% and 0%
- Population Mitochondria Different-Phenotype (%) [1]: 15.79% and 5.88%
- Population Mitotic Cells (%) [1]: 70.87% and 50.97%
- Population Normal (%) [1]: 93.95% and 99.46%
- Population Pyknosed Nuclei (%) [1]: 62.87% and 84.7%
- Population Tubulin-Different-Phenotype (%) [1]: 17.54% and 23.53%
- Total Cell Count [1]: 215 and 184
- Population Apoptotic (%) [2]: 29.21% and 56.72%
- Population Fragmented Nuclei (%) [2]: 84.08% and 93.38%
- Population Healthy Nuclei (%) [2]: 3.91% and 2.86%
- Population Hoechst High Intensity Objects (%) [2]: 21.42% and 7.86%
- Population Membrane Permeable-Phenotype (%) [2]: 0%
- Population Mitochondria Different-Phenotype (%) [2]: 0%
- Population Mitotic Cells (%) [2]: 70.79% and 43.28%
- Population Normal (%) [2]: 78.58% and 92.14%
- Population Pyknosed Nuclei (%) [2]: 12.01% and 3.76%
- Population Tubulin-Different-Phenotype (%) [2]: 0%
- Total Cell Count [2]: 943 and 1934
- Population Apoptotic (%) [3]: 59.35% and 52.46%
- Population Fragmented Nuclei (%) [3]: 10.75% and 5.21%
- Population Healthy Nuclei (%) [3]: 23.12% and 8.06%
- Population Hoechst High Intensity Objects (%) [3]: 4.62% and 0%
- Population Membrane Permeable-Phenotype (%) [3]: 6.98% and 5.88%
- Population Mitochondria Different-Phenotype (%) [3]: 4.65% and 0%
- Population Mitotic Cells (%) [3]: 40.65% and 47.54%
- Population Normal (%) [3]: 95.38% and 100%
- Population Pyknosed Nuclei (%) [3]: 66.13% and 86.73%
- Population Tubulin-Different-Phenotype (%) [3]: 16.28% and 11.76%
- Total Cell Count [3]: 195 and 211
- Population Apoptotic (%) [4]: 30% and 40.21%
- Population Fragmented Nuclei (%) [4]: 85.18% and 91.28%
- Population Healthy Nuclei (%) [4]: 4.04% and 1.95%
- Population Hoechst High Intensity Objects (%) [4]: 21.4% and 9.41%
- Population Membrane Permeable-Phenotype (%) [4]: 3.33% and 0%
- Population Mitochondria Different-Phenotype (%) [4]: 0%
- Population Mitotic Cells (%) [4]: 70% and 59.79%
- Population Normal (%) [4]: 78.6% and 90.59%
- Population Pyknosed Nuclei (%) [4]: 10.78% and 6.76%
- Population Tubulin-Different-Phenotype (%) [4]: 0% and 3.57%
- Total Cell Count [4]: 944 and 1583
- Population Apoptotic (%) [5]: 47.65% and 48.67%
- Population Fragmented Nuclei (%) [5]: 14.23% and 10.83%
- Population Healthy Nuclei (%) [5]: 14.64% and 17.2%
- Population Hoechst High Intensity Objects (%) [5]: 2.85% and 0.63%
- Population Membrane Permeable-Phenotype (%) [5]: 0% and 3.7%
- Population Mitochondria Different-Phenotype (%) [5]: 40% and 33.33%
- Population Mitotic Cells (%) [5]: 52.35% and 51.33%
- Population Normal (%) [5]: 97.15% and 99.37%
- Population Pyknosed Nuclei (%) [5]: 71.13% and 71.97%
- Population Tubulin-Different-Phenotype (%) [5]: 25.71% and 48.15%
- Total Cell Count [5]: 246 and 158
- Population Apoptotic (%) [6]: 35.64% and 60.49%
- Population Fragmented Nuclei (%) [6]: 84.47% and 93.33%
- Population Healthy Nuclei (%) [6]: 3.18% and 1.42%
- Population Hoechst High Intensity Objects (%) [6]: 23.26% and 9.23%
- Population Membrane Permeable-Phenotype (%) [6]: 0%
- Population Mitochondria Different-Phenotype (%) [6]: 0%
- Population Mitotic Cells (%) [6]: 64.36% and 39.51%
- Population Normal (%) [6]: 76.74% and 90.77%
- Population Pyknosed Nuclei (%) [6]: 12.35% and 5.25%
- Population Tubulin-Different-Phenotype (%) [6]: 0%
- Total Cell Count [6]: 1066 and 1701

Compound: CC[C@@H](C)Nc1nc(C)nc2c(-c3ccc(OC)nc3C)c(C)nn12 [PEXACERFONT]
- Population Apoptotic (%) [1]: 33% and 47%
- Population Fragmented Nuclei (%) [1]: 7% and 5%
- Population Healthy Nuclei (%) [1]: 79% and 82%
- Population Hoechst High Intensity Objects (%) [1]: 6% and 8%
- Population Membrane Permeable-Phenotype (%) [1]: 0%
- Population Mitochondria Different-Phenotype (%) [1]: 45% and 61%
- Population Mitotic Cells (%) [1]: 66% and 52%
- Population Normal (%) [1]: 93% and 91%
- Population Pyknosed Nuclei (%) [1]: 13% and 11%
- Population Tubulin-Different-Phenotype (%) [1]: 34% and 31%
- Total Cell Count [1]: 399 and 314
- Population Apoptotic (%) [2]: 38% and 41%
- Population Fragmented Nuclei (%) [2]: 6% and 9%
- Population Healthy Nuclei (%) [2]: 75% and 74%
- Population Hoechst High Intensity Objects (%) [2]: 8% and 11%
- Population Membrane Permeable-Phenotype (%) [2]: 0% and 1%
- Population Mitochondria Different-Phenotype (%) [2]: 59% and 75%
- Population Mitotic Cells (%) [2]: 61% and 58%
- Population Normal (%) [2]: 91% and 88%
- Population Pyknosed Nuclei (%) [2]: 17% and 16%
- Population Tubulin-Different-Phenotype (%) [2]: 54% and 55%
- Total Cell Count [2]: 451 and 321
- Population Apoptotic (%) [3]: 24% and 45%
- Population Fragmented Nuclei (%) [3]: 8% and 13%
- Population Healthy Nuclei (%) [3]: 79% and 76%
- Population Hoechst High Intensity Objects (%) [3]: 3% and 7%
- Population Membrane Permeable-Phenotype (%) [3]: 0%
- Population Mitochondria Different-Phenotype (%) [3]: 26% and 34%
- Population Mitotic Cells (%) [3]: 75% and 54%
- Population Normal (%) [3]: 96% and 92%
- Population Pyknosed Nuclei (%) [3]: 11% and 9%
- Population Tubulin-Different-Phenotype (%) [3]: 21% and 15%
- Total Cell Count [3]: 508 and 387
- Population Apoptotic (%) [4]: 37% and 33%
- Population Fragmented Nuclei (%) [4]: 6% and 7%
- Population Healthy Nuclei (%) [4]: 79% and 78%
- Population Hoechst High Intensity Objects (%) [4]: 7% and 13%
- Population Membrane Permeable-Phenotype (%) [4]: 1% and 0%
- Population Mitochondria Different-Phenotype (%) [4]: 46% and 70%
- Population Mitotic Cells (%) [4]: 62% and 66%
- Population Normal (%) [4]: 92% and 86%
- Population Pyknosed Nuclei (%) [4]: 14%
- Population Tubulin-Different-Phenotype (%) [4]: 52% and 48%
- Total Cell Count [4]: 612 and 371
- Population Apoptotic (%) [5]: 26% and 41%
- Population Fragmented Nuclei (%) [5]: 12% and 10%
- Population Healthy Nuclei (%) [5]: 80%
- Population Hoechst High Intensity Objects (%) [5]: 2%
- Population Membrane Permeable-Phenotype (%) [5]: 0% and 1%
- Population Mitochondria Different-Phenotype (%) [5]: 22% and 27%
- Population Mitotic Cells (%) [5]: 73% and 58%
- Population Normal (%) [5]: 97%
- Population Pyknosed Nuclei (%) [5]: 7% and 9%
- Population Tubulin-Different-Phenotype (%) [5]: 20% and 19%
- Total Cell Count [5]: 816 and 520
- Population Apoptotic (%) [6]: 40%
- Population Fragmented Nuclei (%) [6]: 13% and 10%
- Population Healthy Nuclei (%) [6]: 77% and 72%
- Population Hoechst High Intensity Objects (%) [6]: 7% and 18%
- Population Membrane Permeable-Phenotype (%) [6]: 1% and 0%
- Population Mitochondria Different-Phenotype (%) [6]: 45% and 53%
- Population Mitotic Cells (%) [6]: 59% and 60%
- Population Normal (%) [6]: 92% and 81%
- Population Pyknosed Nuclei (%) [6]: 9% and 17%
- Population Tubulin-Different-Phenotype (%) [6]: 38% and 36%
- Total Cell Count [6]: 692 and 390
